Experimental data gathered from unrelated publications.
Lines come from different studies, so protocols differ.
PIK3CA I800L: Phosphatidylinositol 4,5-bisphosphate 3-kinase catalytic subunit alpha isoform (PIK3CA, Homo sapiens, UniProt P42336, I800L)
PIK3CA E545A: Phosphatidylinositol 4,5-bisphosphate 3-kinase catalytic subunit alpha isoform (PIK3CA, Homo sapiens, UniProt P42336, E545A)
PIK3CA E545K: Phosphatidylinositol 4,5-bisphosphate 3-kinase catalytic subunit alpha isoform (PIK3CA, Homo sapiens, UniProt P42336, E545K)
PIK3CA E542K: Phosphatidylinositol 4,5-bisphosphate 3-kinase catalytic subunit alpha isoform (PIK3CA, Homo sapiens, UniProt P42336, E542K)
PIK3CA Q546K: Phosphatidylinositol 4,5-bisphosphate 3-kinase catalytic subunit alpha isoform (PIK3CA, Homo sapiens, UniProt P42336, Q546K)
PIK3CA: Phosphatidylinositol 4,5-bisphosphate 3-kinase catalytic subunit alpha isoform (PIK3CA, Homo sapiens, UniProt P42336)
PIK3CA M1043I: Phosphatidylinositol 4,5-bisphosphate 3-kinase catalytic subunit alpha isoform (PIK3CA, Homo sapiens, UniProt P42336, M1043I)
PIK3CA H1047L: Phosphatidylinositol 4,5-bisphosphate 3-kinase catalytic subunit alpha isoform (PIK3CA, Homo sapiens, UniProt P42336, H1047L)
PIK3CA H1047Y: Phosphatidylinositol 4,5-bisphosphate 3-kinase catalytic subunit alpha isoform (PIK3CA, Homo sapiens, UniProt P42336, H1047Y)

COc1cc(-c2cn(C3CCc4ccccc4N(CC(F)(F)F)C3=O)nn2)ccc1-n1ccc(C)n1 (stereo not shown) — remaining binding (PIK3CA I800L; cell-free assay, competition with immobilised ligand; 1 µM): 76%
O=C(NCC1CCOCC1)c1n[nH]cc1NC(=O)c1c(F)cccc1F — remaining binding (PIK3CA I800L; binding, competition with immobilised ligand; 1 µM): 77%
CN(C)c1nccc(-c2cnc3ncccn23)n1 — remaining binding (PIK3CA E545A; binding; 1 µM): 90%
COc1cnc(Nc2cccc(S(N)(=O)=O)c2)nc1N1CCN(c2ccccc2)CC1 — remaining binding (PIK3CA E545K; binding, competition with immobilised ligand; 1 µM): 72%
CC1CCCN1c1nccc(-c2cnn3ncccc23)n1 (stereo not shown) — remaining binding (PIK3CA E542K; binding; 1 µM): 43%
CN1CCN(c2ccc(Nc3nccc(-c4cccc([N+](=O)[O-])c4)n3)cc2C(F)(F)F)CC1 — remaining binding (PIK3CA E545A; binding; 10 µM): 58%
Cn1nc(C(=O)NCc2ccc(C(=O)O)cc2)cc1-c1ccc2[nH]ccc2c1 — remaining binding (PIK3CA Q546K; cell-free assay, competition with immobilised ligand; 0.1 µM): 76%
COc1cnc(Nc2cccc(S(N)(=O)=O)c2)nc1N1CCN(c2ccccc2)C(=O)C1 — remaining binding (PIK3CA; binding, competition with immobilised ligand; 1 µM): 100%
C[C@H]1CCN(c2nccc(-c3cnn4ncccc34)n2)C1 — remaining binding (PIK3CA I800L; binding; 1 µM): 95%
Cc1cc(-c2cc(C(F)(F)F)ccc2O[C@H]2C[C@@]2(CNS(=O)(=O)c2ccc([N+](=O)[O-])cc2)c2ccc(F)cc2F)[nH]n1 — remaining binding (PIK3CA M1043I; cell-free assay, competition with immobilised ligand; 0.3 µM): 8.1%
O=C(NCCCN1CCOCC1)c1ccc(Nc2nccc(-c3cc4ccccc4s3)n2)cc1 — remaining binding (PIK3CA H1047L; binding, competition with immobilised ligand; 1 µM): 90%
CN1CC[C@H](c2c(O)cc(O)c3c(=O)cc(-c4ccccc4Cl)oc23)[C@H](O)C1 — remaining binding (PIK3CA; cell-free assay, competition with immobilised ligand; 0.1 µM): 100%
COc1ccnn2ncc(-c3ccnc(N(C)C)n3)c12 — remaining binding (PIK3CA E542K; binding; 1 µM): 95%
CS(=O)(=O)N1CCCC(NC(=O)[C@H](CCC2CCCCC2)NC(=O)c2ccc(CNC(=O)c3cnc4ccccn34)cc2)C1 (stereo partly shown) — remaining binding (PIK3CA H1047L; cell-free assay, competition with immobilised ligand; 0.1 µM): 100%
c1cncc(-c2cccc(Nc3nccc(NC4CCCCC4)n3)c2)c1 — remaining binding (PIK3CA; binding, competition with immobilised ligand; 10 µM): 100%
CN(CCCC(F)(F)F)c1nccc(-c2cnn3ncccc23)n1 — remaining binding (PIK3CA H1047Y; binding; 1 µM): 100%
CN1CCN(c2ccc(Nc3nccc(-c4ccccc4)n3)cc2C(F)(F)F)CC1 — remaining binding (PIK3CA H1047L; binding; 10 µM): 55%
O=C(NCCCN1CCOCC1)c1ccc(Nc2ncc(Cl)c(-c3ccc(Cl)s3)n2)cc1 — remaining binding (PIK3CA E545A; binding, competition with immobilised ligand; 1 µM): 100%
CCC(=N\O)/C(C)=C/c1ccc(F)cc1 — remaining binding (PIK3CA E542K; cell-free assay, competition with immobilised ligand; 1 µM): 100%
CN(c1nccc(-c2cnn3ncccc23)n1)C1CC1 — remaining binding (PIK3CA M1043I; binding; 1 µM): 100%
O=C(c1ccc(Nc2ncc(Cl)c(-c3ccc(Cl)s3)n2)cc1)N1CCC(N2CCCC2)CC1 — remaining binding (PIK3CA H1047L; binding, competition with immobilised ligand; 1 µM): 100%
C=CC(=O)N1CCC(C(=O)NCC(=O)N2CCN(c3nc(-c4cnc(N)nc4C(F)F)nc(N4CCOCC4)n3)CC2)CC1 — remaining binding (PIK3CA; binding, competition with immobilised ligand; 1 µM): 0.4%
O=C1CCc2cc(Nc3cc(OC4CCOCC4)c([N+](=O)[O-])cc3Cl)ccc2N1 — remaining binding (PIK3CA; cell-free assay, competition with immobilised ligand; 1 µM): 79%
O=C(c1ccc(Nc2ncc(Cl)c(-c3cc4ccccc4s3)n2)cc1)N1CCC(N2CCCC2)CC1 — remaining binding (PIK3CA H1047Y; binding, competition with immobilised ligand; 1 µM): 70%
O=C(Nc1c[nH]nc1C(=O)NC1CCNCC1)c1cc(F)cc(F)c1 — remaining binding (PIK3CA I800L; binding, competition with immobilised ligand; 1 µM): 81%
COc1ncc2cc3ccccc3nc2c1C#N — remaining binding (PIK3CA E545A; cell-free assay, competition with immobilised ligand; 5 µM): 99%
Nc1ncc2c(n1)-c1c([nH]c3ccc(C#CC4CC4)cc13)CCCC2 — remaining binding (PIK3CA E542K; binding, competition with immobilised ligand; 1 µM): 91%
O=C(c1ccc(Nc2nccc(-c3cc4ccccc4s3)n2)cc1)N1CCC(N2CCCC2)CC1 — remaining binding (PIK3CA E545K; binding, competition with immobilised ligand; 1 µM): 82%
CNC(=O)[C@@H]1CC[C@@H](n2c(-c3ccc4cnccc4c3)nc3ccc(C(=O)NCc4cccc(C(N)=O)c4)cc32)C1 — remaining binding (PIK3CA E545A; binding, competition with immobilised ligand; 1 µM): 89%
C[C@@H](c1ccc(-n2cnc3c(N)ncnc32)cc1)N1CCc2nn(C)c(Cc3ccccc3)c2C1=O — remaining binding (PIK3CA E545K; binding, competition with immobilised ligand; 0.1 µM): 67%
CCN1CCN(Cc2ccc(C(=O)Nc3ccc(C)c(Oc4ccc5c(c4)CC(=O)N5)c3)cc2C(F)(F)F)CC1 — remaining binding (PIK3CA E542K; binding, competition with immobilised ligand; 1 µM): 100%
Cn1nc(C(F)(F)F)cc1-c1cnc(N2CCc3cc(S(=O)(=O)Nc4c(F)cc(Cl)cc4F)cc(N4CCCC4=O)c32)nc1 — remaining binding (PIK3CA E545K; cell-free assay, competition with immobilised ligand; 1 µM): 82%
CN(C)c1ncc(F)c(-c2cnn3ncccc23)n1 — remaining binding (PIK3CA I800L; binding; 1 µM): 46%
Cc1c(NC(=O)c2cc(C(N)=O)nc3cc(F)ccc23)c(C(F)(F)F)nn1Cc1ccc(C#N)cc1 — remaining binding (PIK3CA H1047Y; cell-free assay, competition with immobilised ligand; 1 µM): 86%
Cc1cnc(Nc2ccc(C(=O)N3CCC(N4CCCC4)CC3)cc2)nc1-c1cc2ccccc2s1 — remaining binding (PIK3CA Q546K; binding, competition with immobilised ligand; 1 µM): 97%
N[C@@H]1CCN(c2nccc(-c3cnn4ncccc34)n2)C1 — remaining binding (PIK3CA E545K; binding; 1 µM): 100%
CS(=O)(=O)c1cc(C2(NC(=O)c3cncc4c3cnn4-c3ccc(F)cc3)CC2)ccn1 — remaining binding (PIK3CA Q546K; cell-free assay, competition with immobilised ligand; 1 µM): 66%
